For assay [1], the target named is T1, Alpha-1B adrenergic receptor (Rattus norvegicus) (UniProt P15823).
T1 sequence (whole entry): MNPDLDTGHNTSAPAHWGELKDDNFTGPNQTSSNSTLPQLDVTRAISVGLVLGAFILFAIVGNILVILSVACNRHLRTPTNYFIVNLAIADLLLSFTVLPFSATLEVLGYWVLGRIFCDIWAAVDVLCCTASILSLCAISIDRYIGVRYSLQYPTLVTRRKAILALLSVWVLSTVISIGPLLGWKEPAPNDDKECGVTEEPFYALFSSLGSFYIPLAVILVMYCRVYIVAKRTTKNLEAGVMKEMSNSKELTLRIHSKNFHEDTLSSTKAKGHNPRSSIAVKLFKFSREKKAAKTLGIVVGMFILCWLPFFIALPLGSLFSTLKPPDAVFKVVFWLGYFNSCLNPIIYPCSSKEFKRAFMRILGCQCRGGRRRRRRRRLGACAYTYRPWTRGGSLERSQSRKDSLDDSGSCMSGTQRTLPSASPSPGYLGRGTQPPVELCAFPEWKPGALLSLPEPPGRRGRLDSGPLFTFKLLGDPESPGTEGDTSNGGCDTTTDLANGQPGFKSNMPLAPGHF
Description: Antagonist activity at Alpha-1B adrenoceptor in Wistar rat spleen assessed as phenylephrine induced contractions after 30 mins. It counts as functional, tissue-based. The method in brief:
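Spleen strips from male Wistar rats (275–300 g) were set up in a 20 mL bath of physiological salt solution (pH 7.4, 37 °C, 95% O2/5% CO2) under 1 g tension and equilibrated 2 h. Two cumulative phenylephrine curves were run, each followed by 30 min washing, then 30 min incubation with vehicle or antagonist before a third curve. Values are Schild pA2, or pKB where slopes were nonparallel; 4–6 experiments.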

Assay [2] concerns the target T2, Alpha-1D adrenergic receptor (Rattus norvegicus) (UniProt P23944).
T2 sequence (whole entry): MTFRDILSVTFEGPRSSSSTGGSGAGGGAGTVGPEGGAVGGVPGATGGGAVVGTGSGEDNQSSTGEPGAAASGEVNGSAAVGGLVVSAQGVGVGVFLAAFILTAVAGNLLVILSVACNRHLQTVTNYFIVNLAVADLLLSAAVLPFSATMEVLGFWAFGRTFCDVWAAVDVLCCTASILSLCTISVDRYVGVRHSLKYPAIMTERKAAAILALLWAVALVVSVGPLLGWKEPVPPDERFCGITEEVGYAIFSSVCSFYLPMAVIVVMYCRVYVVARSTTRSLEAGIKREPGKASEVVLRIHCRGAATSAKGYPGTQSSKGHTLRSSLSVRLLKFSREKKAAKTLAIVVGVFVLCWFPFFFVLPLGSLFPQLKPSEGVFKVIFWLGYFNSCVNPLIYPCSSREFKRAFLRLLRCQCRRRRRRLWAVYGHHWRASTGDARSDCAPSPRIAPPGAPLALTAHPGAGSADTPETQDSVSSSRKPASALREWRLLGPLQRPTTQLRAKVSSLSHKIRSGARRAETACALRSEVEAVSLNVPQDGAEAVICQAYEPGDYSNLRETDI
The conditions noted are these: Wistar, Thoracic aorta.

In assay [3] the target is T3, Alpha-1B adrenergic receptor (Homo sapiens, UniProt P35368).
T3 sequence (P35368 whole entry): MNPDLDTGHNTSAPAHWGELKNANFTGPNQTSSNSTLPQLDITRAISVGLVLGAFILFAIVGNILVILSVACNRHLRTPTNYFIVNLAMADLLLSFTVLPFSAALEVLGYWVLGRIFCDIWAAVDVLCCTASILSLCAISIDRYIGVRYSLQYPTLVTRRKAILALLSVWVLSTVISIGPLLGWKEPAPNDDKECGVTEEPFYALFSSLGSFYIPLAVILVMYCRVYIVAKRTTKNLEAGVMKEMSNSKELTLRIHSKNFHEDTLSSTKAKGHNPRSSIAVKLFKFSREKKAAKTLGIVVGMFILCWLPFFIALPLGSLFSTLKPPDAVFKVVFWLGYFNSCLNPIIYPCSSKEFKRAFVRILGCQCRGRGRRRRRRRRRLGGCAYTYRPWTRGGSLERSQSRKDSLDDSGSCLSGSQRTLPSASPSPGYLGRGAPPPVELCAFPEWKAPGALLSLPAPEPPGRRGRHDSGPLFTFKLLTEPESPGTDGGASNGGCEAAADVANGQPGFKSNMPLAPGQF
Briefly: Displacement of [3H]prazosin from human Alpha-1B adrenoceptor expressed in CHO cells. It counts as cell-based. The method in brief:
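Membranes ([…], as printed) from CHO cells stably expressing the cloned human α1b subtype were incubated with 0.1–0.4 nM [³H]prazosin and competitor (1 pM up to the top concentration) in 50 mM Tris-HCl, pH 7.4, for 30 min at 25 °C. Non-specific binding was defined with phentolamine, and incubations ended by filtration. Ki was derived from IC50 by Cheng–Prusoff. Reported as pKi from 2–3 triplicate experiments.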

Assay [4] addresses T4, Alpha-1A adrenergic receptor (Rattus norvegicus) (UniProt P43140).
T4 sequence (whole entry): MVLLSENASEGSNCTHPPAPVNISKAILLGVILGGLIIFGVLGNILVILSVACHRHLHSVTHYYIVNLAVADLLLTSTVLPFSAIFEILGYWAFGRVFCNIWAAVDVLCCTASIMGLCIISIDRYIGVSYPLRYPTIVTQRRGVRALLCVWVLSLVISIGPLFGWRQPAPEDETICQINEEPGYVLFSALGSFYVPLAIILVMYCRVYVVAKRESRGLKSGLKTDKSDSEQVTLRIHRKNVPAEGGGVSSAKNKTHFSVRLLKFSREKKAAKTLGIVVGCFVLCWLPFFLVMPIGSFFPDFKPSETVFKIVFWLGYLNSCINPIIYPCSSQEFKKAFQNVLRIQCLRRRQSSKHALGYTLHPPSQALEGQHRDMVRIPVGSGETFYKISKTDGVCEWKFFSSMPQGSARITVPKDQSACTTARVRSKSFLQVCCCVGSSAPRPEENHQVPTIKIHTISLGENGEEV
Description: Antagonist activity at alpha1A adrenoceptor in Wistar rat vas deferens assessed as noradrenaline induced contractions after 30 mins. Format: functional, tissue-based. The method in brief: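 Prostatic portions (2 cm) of vas deferens from male Wistar rats (275–300 g) were held under 0.35 g tension in Tyrode solution at 37 °C with cocaine present. Tissues were equilibrated 45 min, primed twice with noradrenaline, then given a cumulative isotonic noradrenaline curve.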

Assay [5] concerns the target T5, Alpha-1D adrenergic receptor (Homo sapiens, UniProt P25100).
T5 sequence (P25100 whole entry): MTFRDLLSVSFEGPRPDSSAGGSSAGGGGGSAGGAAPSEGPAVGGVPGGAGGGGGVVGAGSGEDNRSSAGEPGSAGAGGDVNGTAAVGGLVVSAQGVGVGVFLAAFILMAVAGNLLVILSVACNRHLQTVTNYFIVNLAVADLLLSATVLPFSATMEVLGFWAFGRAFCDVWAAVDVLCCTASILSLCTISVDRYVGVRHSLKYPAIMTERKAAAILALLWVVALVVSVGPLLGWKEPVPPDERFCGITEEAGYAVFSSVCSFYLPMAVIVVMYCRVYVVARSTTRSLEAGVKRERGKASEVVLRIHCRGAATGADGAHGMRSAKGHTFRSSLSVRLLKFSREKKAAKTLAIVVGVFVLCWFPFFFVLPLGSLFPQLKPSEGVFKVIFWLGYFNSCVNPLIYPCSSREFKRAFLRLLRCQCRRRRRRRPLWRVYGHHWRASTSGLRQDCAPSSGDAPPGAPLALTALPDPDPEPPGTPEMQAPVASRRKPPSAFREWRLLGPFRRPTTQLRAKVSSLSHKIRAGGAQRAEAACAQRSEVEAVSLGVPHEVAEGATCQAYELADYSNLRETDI
Briefly: Displacement of [3H]prazosin from human Alpha-1D adrenoceptor expressed in CHO cells. It counts as cell-based. An outline of the steps:
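Membranes ([…], as printed) from CHO cells stably expressing the cloned human α1d subtype were incubated with 0.1–0.4 nM [³H]prazosin and competing drug (1 pM upward) in 50 mM Tris-HCl, pH 7.4, for 30 min at 25 °C. Phentolamine defined non-specific binding. IC50 was converted to Ki by Cheng–Prusoff. Reported as pKi from 2–3 triplicate experiments.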

The values that follow come from ChEMBL document CHEMBL1629492 (Eur J Med Chem, 2010).

Consider `CCOc1ccccc1OCCN[C@H](C)Cc1ccc(OC)c(S(N)(=O)=O)c1` [TAMSULOSIN], for which the pKb – broadly, the Kb on a negative log10 scale, so that one unit is a factor of ten – in assay [1] is 9.3; in assay [2], 10; in assay [4] it was 9.46. Moreover, the values for the inhibition constant (Ki) in assay [3] and in assay [5] were 0.631 nM and 0.1 nM, respectively.
